Data as given in ChEMBL document CHEMBL2146413, “Mammalian multidrug resistance lipopentasaccharide inhibitors from Ipomoea alba seeds” (J Nat Prod, 2012).
≈ marks a conversion by molar mass, not a printed value.

What was measured:
[1] = system: MDR; test: Inhibition of MDR in vinblastine-sensitive human MCF7 cells assessed as decrease in vinblastine IC50 at 25 ug/mL after 72 hrs by SRB assay; assay type: cell-based
Outline: (§1)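 Vinblastine (0.00064−10 μg/mL) was given with or without glycolipid at 25 or 5 μg/mL for 72 h at 37 °C, 5% CO2, then read by SRB assay. Vinblastine IC50 came from a semilog plot. Reversal fold = IC50 of vinblastine alone / IC50 with glycolipid. Reserpine 5 μg/mL served as positive control. Values are mean ± SD of three independent experiments.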

[2] = system: MDR; test: Inhibition of MDR in vinblastine-resistant human MCF7 cells assessed as decrease in vinblastine IC50 at 25 ug/mL after 72 hrs by SRB assay; assay type: cell-based; outline: as §1
[3] = system: MCF7; test: Cytotoxicity against vinblastine-reasistant human MCF7 cells after 72 hrs by SRB assay; assay type: functional, cell-based; settings: MCF7, 72 h
Outline: (§2)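 Log-phase cells in RPMI 1640 + 10% FBS, 37 °C, 5% CO2, exposed in triplicate to 0.2−25 μg/mL test sample for 72 h. Growth read by sulforhodamine B. IC50 = concentration giving 50% inhibition of control growth, taken from a semilog plot of concentration against % growth inhibition. Vinblastine served as positive control. Resistant line MCF-7/Vin was kept with or without 0.192 μg/mL vinblastine.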

[4] = system: MCF7; test: Cytotoxicity against vinblastine-sensitive human MCF7 cells after 72 hrs by SRB assay; assay type: functional, cell-based; settings: MCF7, 72 h; outline: as §2
[5] = system: MCF7; test: Cytotoxicity against drug-sensitive human MCF7 cells after 72 hrs by SRB assay; assay type: functional, cell-based; settings: MCF7, 72 h; outline: as §2
[6] = system: MDR; test: Inhibition of MDR in drug-sensitive human MCF7 cells assessed as decrease in vinblastine IC50 at 25 ug/mL after 72 hrs by SRB assay; assay type: cell-based; outline: as §1
[7] = system: MDR; test: Inhibition of MDR in drug-sensitive human MCF7 cells assessed as decrease in vinblastine IC50 at 5 ug/mL after 72 hrs by SRB assay; assay type: cell-based; outline: as §1
[8] = system: MDR; test: Inhibition of MDR in vinblastine-sensitive human MCF7 cells assessed as decrease in vinblastine IC50 at 5 ug/mL after 72 hrs by SRB assay; assay type: cell-based; outline: as §1
[9] = system: MDR; test: Inhibition of MDR in vinblastine-resistant human MCF7 cells assessed as decrease in vinblastine IC50 at 5 ug/mL after 72 hrs by SRB assay; assay type: cell-based; outline: as §1

| SMILES | fold change (FC) [1] | fold change (FC) [2] | IC50 [3] [µg/mL] | IC50 [4] [µg/mL] | IC50 [5] [µg/mL] | fold change (FC) [6] | fold change (FC) [7] | fold change (FC) [8] | fold change (FC) [9] |
| --- | --- | --- | --- | --- | --- | --- | --- | --- | --- |
| C/C=C(\C)C(=O)O[C@H]1[C@@H]2O[C@H]3[C@H](O[C@@H](CCC)CCCCCCCCCC(=O)O[C@@H]4[C@@H](O)[C@H](C)O[C@@H](O[C@@H]5[C@@H](O[C@@H]6O[C@@H](C)[C@H](O)[C@@H](O)[C@H]6O)[C@H](O[C@H]([C@H]1O)[C@H](C)O2)O[C@H](C)[C@H]5OC(=O)/C(C)=C/C)[C@@H]4O)O[C@H](C)[C@@H](O)[C@@H]3O [ALBINOSIDE II] | 1.3 | 2.6 | > 20 | > 20 | > 20 | 1.9 | – | – | – |
| C/C=C(\C)C(=O)O[C@H]1[C@H](O[C@H]2[C@@H]3O[C@H]4[C@H](O[C@@H](CCCCC)CCCCCCCCCC(=O)O[C@H]2[C@H](O)[C@@H](CO[C@@H]2O[C@H](C)[C@@H](O)[C@H](OC(=O)/C(C)=C/C)[C@H]2O[C@@H]2O[C@@H](C)[C@H](O)[C@@H](O)[C@H]2O)O3)O[C@H](C)[C@@H](O)[C@@H]4O)O[C@@H](C)[C@H](O)[C@H]1O [ALBINOSIDE III] | > 1690 | > 2140 | > 20 | > 20 | > 20 | > 73.4 | – | – | – |
| CC[C@]1(O)C[C@@H]2CN(CCc3c([nH]c4ccccc34)[C@@](C(=O)OC)(c3cc4c(cc3OC)N(C)[C@H]3[C@@](O)(C(=O)OC)[C@H](OC(C)=O)[C@]5(CC)C=CCN6CC[C@]43[C@@H]65)C2)C1 [VINBLASTINE] | – | – | 1.37 (≈ 1.69 µM) | – | 0.047 (≈ 0.058 µM) | – | – | – | – |
| CCC[C@H]1CCCCCCCCCC(=O)O[C@H]2[C@H](O[C@H]3[C@H](OC[C@H]4O[C@@H](O[C@H]5[C@H](O1)O[C@H](C)[C@@H](O)[C@@H]5O)[C@H](O[C@@H]1O[C@@H](C)[C@H](OC(C)=O)[C@@H](O)[C@H]1O)[C@@H](O)[C@@H]4O)O[C@H](C)[C@@H](O)[C@@H]3O)O[C@@H](C)[C@H](OC(=O)[C@H](C)[C@@H](C)O)[C@H]2O [ALBINOSIDE I] | 4.2 | 3.1 | > 20 | > 20 | > 20 | 2.1 | – | – | – |
| COC(=O)[C@H]1[C@H]2C[C@@H]3c4[nH]c5cc(OC)ccc5c4CCN3C[C@H]2C[C@@H](OC(=O)c2cc(OC)c(OC)c(OC)c2)[C@@H]1OC | – | – | – | – | – | – | 15.7 | 29.2 | 4.4 |
